Source: PubChem BioAssay (The Scripps Research Institute Molecular Screening Center)
Compounds with a hit are over-represented: about 1.4% of the library has one in this group of screens.
MsrA inhibitor: bovine MsrA enzyme inhibitors, primary screen, biochemical, absorbance, HTS; AID 651718, 2012; purified bovine MsrA, absorbance read-out; 360,000 compounds, 0.75% hits; inhibition, % at 15.5 µM; in the data active means inhibition above about 4.5%
ARFGAP1 inhibitor: inhibitors of rat ARFGAP1 GAP activity, primary screen, biochemical, fluorescence polarization, GDP tracer | ADP-ribosylation factor GTPase-activating protein 1 (Rattus norvegicus), Q62848 | Arfgap1-stimulated ARF1 GTP hydrolysis, GDP FP detection | inhibition, % at 16.5 µM | 360,000 compounds, 0.26% hits | AID 651572, 2012;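 active means inhibition above a per-plate limit, mean inhibition of low control wells plus 3 SD, cut at about 25% in these data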
Target sequence (Q62848 1-136 limits assumed): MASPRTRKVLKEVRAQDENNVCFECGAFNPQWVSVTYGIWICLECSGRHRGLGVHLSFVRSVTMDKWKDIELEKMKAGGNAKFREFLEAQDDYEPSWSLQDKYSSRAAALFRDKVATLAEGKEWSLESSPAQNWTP
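Material: truncated rat Arfgap1 GAP domain; Incubation: compound-enzyme preincubation 20 min, reaction 120 min, detection 60 min, 25 °C; Read-out: percent inhibition of Arfgap1-stimulated GTP hydrolysis; Technique: FP, GDP Alexa 633 tracer displaced from anti-GDP antibody, 620/688 nm; Controls: No-Arfgap1 wells (100%) versus DMSO full-reaction wells (0%); Replication: single well per compound.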
bovine MsrA act: bovine MsrA enzyme activators, primary screen, biochemical, absorbance, HTS; Methionine sulfoxide reductase A (Bos taurus); purified bovine MsrA, absorbance read-out; activation, % at 10.6 µM; 360,000 compounds, 0.3% hits; in the data active means activation above about 7.5%
ASAP1 inh: inhibitors of human ASAP1 ArfGAP activity, primary screen, biochemical, fluorescence polarization; inhibition, % at 16.5 µM; ASAP1-stimulated ARF1 GTP hydrolysis, GDP FP detection; 360,000 compounds, 0.19% hits; in the data active means inhibition above about 25%
Target sequence (Q9ULH1 325-724 limits assumed): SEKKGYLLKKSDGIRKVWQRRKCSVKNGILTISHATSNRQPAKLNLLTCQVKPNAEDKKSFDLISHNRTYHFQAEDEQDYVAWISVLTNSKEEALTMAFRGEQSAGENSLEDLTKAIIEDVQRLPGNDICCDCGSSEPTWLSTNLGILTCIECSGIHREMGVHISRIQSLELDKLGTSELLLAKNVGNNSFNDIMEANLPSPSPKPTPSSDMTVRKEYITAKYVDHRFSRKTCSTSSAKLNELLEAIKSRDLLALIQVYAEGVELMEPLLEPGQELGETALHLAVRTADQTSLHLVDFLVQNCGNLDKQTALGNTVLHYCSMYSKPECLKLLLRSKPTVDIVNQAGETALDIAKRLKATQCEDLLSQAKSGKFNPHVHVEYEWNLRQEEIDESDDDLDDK
ASAP1 inh confirm: ASAP1 GAP activity inhibitors, confirmation, biochemical, fluorescence polarization, human, triplicate. shares compounds with ASAP1 inh. ASAP1-stimulated Arf1 GTPase, GDP fluorescence polarization. inhibition, % at 16.5 µM. 620 compounds, 37% hits;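 active means mean inhibition over triplicates exceeds the hit threshold derived for the earlier primary screening run, cut at about 25% in these data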
Large screens that a line does not name were inactive (follow-up assays come after a bar, where shown).

O=C(COC(=O)c1ccc2c(c1)C(=O)N(c1cccc3ncccc13)C2=O)c1ccc(Cl)cc1	ASAP1 inh 145.2 | ASAP1 inh confirm 177.2
COc1ccccc1C(=O)NC(=O)COC(=O)CNC(=O)c1ccccc1F	none
O=C(c1ccco1)N1CCC(c2nc3c(nnn3Cc3ccc(F)cc3)c(=O)[nH]2)CC1	none
CN(CC1COc2ccccc2O1)C(=O)CCNS(=O)(=O)c1ccc(F)c(Cl)c1 (configuration not stated)	none
O=C(CN1C(=O)C(=O)N(C2CCCC2)C1=O)Nc1ccc([N+](=O)[O-])cc1	none
CS(=O)(=O)N(Cc1ccc(Cl)cc1)c1ccc(C(=O)NCc2ccccn2)cc1	ASAP1 inh 31.1 | ASAP1 inh confirm inactive
COc1ccc(CCn2c(C)c(C(C)=O)c3cc(OC(=O)c4ccco4)ccc32)cc1OC	ASAP1 inh 24.8 | ASAP1 inh confirm inactive
COc1ccc(Cc2nnc(SCC(=O)c3ccccc3)o2)cc1	none
COc1ccc(OC)c(C2SCCN2S(=O)(=O)c2cccc(C(F)(F)F)c2)c1 (configuration not stated)	ASAP1 inh 25 | ASAP1 inh confirm inactive
Cc1nc2ccccc2nc1N1CCCC1	ASAP1 inh 31 | ASAP1 inh confirm inactive
CCOc1cc(/C=C2/NC(=S)NC2=O)ccc1OCc1ccc([N+](=O)[O-])cc1	ASAP1 inh 28.5 | ASAP1 inh confirm inactive
Clc1ccc(OCc2nn3c(-c4ccco4)nnc3s2)c(Cl)c1	ASAP1 inh 26 | ASAP1 inh confirm 37
Cc1[nH]c(=S)sc1Cc1ccc(Cl)c(Cl)c1	none (no result: bovine MsrA act)
COC(=O)c1ccccc1NC(=O)c1ccc(-c2ccccc2F)o1	none
COc1cc(N)c2ncccc2c1SC	none
O=C(Nc1cccc(F)c1)c1cccc2c1C(=O)N(C1CCCCC1)C2	none
O=C1c2cccc3cc([N+](=O)[O-])cc(c23)C(=O)N1CCN1CCCC1	none
CCNC(=S)Nc1ccc2c(c1)c(=O)n(C)n2-c1ccc(C(C)(C)C)cc1	none
Nc1c(S(=O)(=O)c2cccs2)c2nc3ccccc3nc2n1Cc1ccccc1	ASAP1 inh 26.1 | ASAP1 inh confirm inactive
Cc1cc(C)cc(NC(=O)Nc2ccccc2N2CCCCC2)c1	none
Cc1cc(OCC(=O)Nc2ccncc2)ccc1Cl	none
O=C(NCC[C@@H]1CC[C@@H](NS(=O)(=O)Cc2ccccc2)[C@@H](CO)O1)C1CC1	ASAP1 inh 26 (no result: bovine MsrA act) | ASAP1 inh confirm inactive
COCCCNc1nc2nonc2nc1N1CCN(C2CCCC2)CC1	none
CCc1nnc(NC(=O)C2CCC(CNc3c(N4CCCCC4)c(=O)c3=O)CC2)s1 (configuration not stated)	ASAP1 inh 28 | ASAP1 inh confirm inactive
O=C(Nc1ccn(CCCN(CCCn2ccc(NC(=O)OCc3ccccc3)nc2=O)CCc2cc3ccccc3[nH]2)c(=O)n1)OCc1ccccc1	ASAP1 inh 30 | ASAP1 inh confirm inactive
CC1OC(Nc2cccc3ccccc23)C(O)C(O)C1O (configuration not stated)	ASAP1 inh 26 | ASAP1 inh confirm inactive
Cc1cc(OCC(=O)Nc2ccc3oc(-c4ccncc4)nc3c2)ccc1Cl	ASAP1 inh 27.7 | ASAP1 inh confirm 131.4
O=C(COC(=O)c1cccs1)Nc1cccc(S(=O)(=O)NC2=NCCCCC2)c1	none
CCc1nc(SCC(=O)N2CCCC2)c2c(=O)n(C)c(=O)n(C)c2n1	none
CCCCONc1ncnc2nonc12	none
COc1ccc(Br)cc1C(=O)Nc1cccc(-c2nnc(-c3ccco3)o2)c1	ASAP1 inh 72.5 | ASAP1 inh confirm 37.3
COc1cc(N)c2ncccc2c1Br	ASAP1 inh 28 | ASAP1 inh confirm inactive
COCCn1cnc2c(c1=O)c1nc3ccccc3nc1n2/N=C/c1ccc(OC)c(OC)c1	ASAP1 inh 33 | ASAP1 inh confirm 37
CCCCOc1ccc(C(=O)N/C(=C/C=C/c2ccccc2)C(=O)NCCO)cc1	none
CC1=C(C(=O)c2ccccc2)C(c2ccc(OC(F)F)cc2)NC(=S)N1 (configuration not stated)	none
O=C1CCCCC(=O)[C@H](O)C[C@H](COCc2ccccc2)O1	none
Cc1ccccc1S(=O)(=O)Oc1ccc2ccc(O)cc2c1	ASAP1 inh 27 | ASAP1 inh confirm inactive
COc1ccc(NC(=O)c2cc3c(-c4ccc(OC)c(OC)c4)nn(C)c3s2)cc1OC	ASAP1 inh 32.0 | ASAP1 inh confirm 57.7
COc1cnc(-c2ccccc2)nc1Oc1cccc(C)c1	ASAP1 inh 25.4 | ASAP1 inh confirm inactive
CCOc1cc2c(C#N)c(N(CC)CC)nc(N)c2c(N)n1	ASAP1 inh 33 | ASAP1 inh confirm inactive
NC(=O)CN1C(=O)NC2(CCCc3ccccc32)C1=O (configuration not stated)	ASAP1 inh 25 | ASAP1 inh confirm inactive
Cc1ccc(-c2nc(Nc3cccc(O)c3)c3ccccc3n2)cc1	ASAP1 inh 29 | ASAP1 inh confirm inactive
CCC(=O)NC(c1cccs1)c1cc([N+](=O)[O-])c2cccnc2c1OC (configuration not stated)	ASAP1 inh 43 | ASAP1 inh confirm inactive
c1ccc(-c2cc(-c3nnc4n3N=C(c3ccc5ccccc5c3)CS4)[nH]n2)cc1	ASAP1 inh 25.2 | ASAP1 inh confirm inactive
COc1cc2sc3ccc(C#Cc4ccccn4)cc3c(=O)c2cc1OC	ASAP1 inh 31 | ASAP1 inh confirm 28
CC1=C/C(=C(/c2cc(C)c(O)c(Br)c2)c2ccccc2S(=O)(=O)O)C=C(Br)C1=O	ARFGAP1 inhibitor 37.5, ASAP1 inh 40.0 | ASAP1 inh confirm 29.6
CC(C)CN(C(=O)CN(C)C(=O)Cc1c(F)cccc1Cl)c1c(N)n(CC(C)C)c(=O)[nH]c1=O	none
COc1ccc(S(=O)(=O)N2CCOCC2)cc1NC(=O)COC(=O)c1[nH]c(C)c(C(C)=O)c1C	none
OC12CCCCC1C(c1ccc3c(c1)OCO3)N(Cc1cccc(F)c1)CC2 (configuration not stated)	none
CS(=O)(=O)c1ccc(C(=O)NC2CCCc3ccccc32)cc1 (configuration not stated)	none (no result: MsrA inhibitor, ARFGAP1 inhibitor, ASAP1 inh)
C=CCn1c(-c2cccc3ccccc23)n[nH]c1=S	ASAP1 inh 52 | ASAP1 inh confirm inactive
Cc1ccc(C)c(C(Nc2ccccc2)c2ccc3ccc(C)nc3c2O)c1 (configuration not stated)	none (no result: bovine MsrA act)
O=C(CN1CCOCC1)Nc1cccc(S(=O)(=O)N2CCCCCC2)c1	ASAP1 inh 27 | ASAP1 inh confirm inactive
